In ChEMBL document CHEMBL1821578, “Bioactive A-type proanthocyanidins from Cinnamomum cassia” (J Nat Prod, 2011):

Experiments:
[1] = target: T1, Prostaglandin G/H synthase 2 (Homo sapiens) (UniProt P35354); test: Inhibition of human recombinant COX2 expressed in Sf9 cells at 10 ug/mL
T1 sequence (whole entry): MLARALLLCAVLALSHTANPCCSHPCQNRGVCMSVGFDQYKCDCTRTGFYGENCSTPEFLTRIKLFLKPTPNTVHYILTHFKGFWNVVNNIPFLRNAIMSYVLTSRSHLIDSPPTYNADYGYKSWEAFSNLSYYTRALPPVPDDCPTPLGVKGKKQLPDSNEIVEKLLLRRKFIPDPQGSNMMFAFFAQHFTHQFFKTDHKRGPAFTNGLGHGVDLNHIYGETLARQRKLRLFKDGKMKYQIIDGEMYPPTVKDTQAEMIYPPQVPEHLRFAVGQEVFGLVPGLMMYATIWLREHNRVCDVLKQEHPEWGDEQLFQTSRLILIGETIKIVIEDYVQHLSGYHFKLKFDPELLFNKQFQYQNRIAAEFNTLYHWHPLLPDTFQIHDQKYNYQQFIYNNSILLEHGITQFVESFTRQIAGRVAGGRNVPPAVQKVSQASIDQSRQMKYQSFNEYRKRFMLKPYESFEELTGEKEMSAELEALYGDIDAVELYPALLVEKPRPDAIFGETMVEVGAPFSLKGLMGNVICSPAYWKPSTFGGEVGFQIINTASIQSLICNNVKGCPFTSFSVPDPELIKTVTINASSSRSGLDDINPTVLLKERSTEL
Method in brief: (§1)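 Enzyme: human recombinant COX-2 produced in Sf9 cells, assayed by a previously published procedure. Each compound was run in triplicate at three log-spaced levels (10, 100 and 1000 μg/mL). Inhibition of enzyme activity is the read-out.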

[2] = target: T1, Prostaglandin G/H synthase 2 (Homo sapiens); test: Inhibition of human recombinant COX2 expressed in Sf9 cells at 100 ug/mL; method in brief: as §1
[3] = target: T1, Prostaglandin G/H synthase 2 (Homo sapiens); test: Inhibition of human recombinant COX2 expressed in Sf9 cells at 1000 ug/mL; method in brief: as §1

inhibition [1] [%] | inhibition [2] [%] | inhibition [3] [%] | Compound
14 | 86 | 94 | Oc1cc(O)c2c(c1)O[C@H](c1ccc(O)c(O)c1)[C@H](O)[C@H]2c1c(O)c2c(c3c1O[C@]1(c4ccc(O)c(O)c4)Oc4cc(O)cc(O)c4[C@H]3[C@H]1O)O[C@H](c1ccc(O)c(O)c1)[C@H](O)[C@H]2c1c(O)cc(O)c2c1O[C@H](c1ccc(O)c(O)c1)[C@H](O)C2 (mixture of isomers)
38 | 52 | 97 | Oc1cc(O)c2c(c1)O[C@H](c1ccc(O)c(O)c1)[C@H](O)[C@H]2c1c(O)c2c(c3c1O[C@]1(c4ccc(O)c(O)c4)Oc4cc(O)cc(O)c4[C@H]3[C@H]1O)O[C@H](c1ccc(O)c(O)c1)[C@H](O)[C@H]2c1c(O)cc(O)c2c1O[C@H](c1ccc(O)c(O)c1)[C@@H](O)C2 (mixture of isomers)
2 | 44 | 95 | Oc1cc(O)c2c(c1)O[C@@]1(c3ccc(O)c(O)c3)Oc3cc(O)c4c(c3[C@@H]2[C@H]1O)O[C@H](c1ccc(O)c(O)c1)[C@H](O)[C@H]4c1c(O)cc(O)c2c1O[C@H](c1ccc(O)c(O)c1)[C@@H](O)C2 (mixture of isomers)
19 | 27 | 86 | Oc1cc(O)c2c(c1)O[C@@]1(c3ccc(O)c(O)c3)Oc3cc(O)c4c(c3[C@@H]2[C@H]1O)O[C@H](c1ccc(O)c(O)c1)[C@H](O)[C@H]4c1c(O)cc(O)c2c1O[C@H](c1ccc(O)c(O)c1)[C@H](O)C2 (mixture of isomers)
